# Screening data (PubChem)
# In the library only some 6.3% were active in any assay of this set; here they are far more common.
# Ecoli WT expand: growth inhibitors of E. coli BW25113 wild type. OD600 absorbance. growth inhibition, % at 100 µM. 98,000 compounds, 0.15% hits. AID 710;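 active = growth inhibition above about 50% at one test dose, limit read from the data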;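 also: growth measured after 20 h incubation at 37 °C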
# PostGolgi ctrl: inhibits growth of the yeast control strain | efflux-deficient yeast background strain, growth absorbance A615, 16 h | inhibition, % at 10 µM | 98,000 compounds, 5% hits | AID 738
# PostGolgi yeast: growth inhibition of a yeast mutant, post-Golgi transport screen | 98,000 compounds, 0.9% hits | post-Golgi transport phenotypic cell assay | inhibition, % at 10 µM | AID 739;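 also: yeast cells grown in 1536-well plates; yeast grown about 18 h at 30C before absorbance read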
# Ecoli tolC: E. coli tolC mutant growth inhibition; E. coli BW25113 tolC mutant growth, OD615; AID 573; growth inhibition, % at 10 µM (by protocol); 65,000 compounds, 2.2% hits;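 active = growth inhibition at or above a cutoff equal to the mean over every tested compound plus 3 SD, cut at about 60% in these data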;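 also: growth measured after 20 h incubation at 37 °C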
#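 Test system: E. coli BW25113 ΔtolC::kan bacteria; incubation: 37 °C, 20 h exposure; medium: LB broth supplemented with 50 µg/mL kanamycin; read-out basis: percent growth inhibition; signal: A615 absorbance measurement; compound: 10 µM final, single dose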
# Numbers without * were called inactive; x = no result given. Rule as the data show it, unless noted: active = inhibition above about 30%; inactive = the rest.
SMILES,Ecoli WT expand,PostGolgi ctrl,PostGolgi yeast,Ecoli tolC
CCn1nc(C(=O)OCC(=O)c2cc(C)n(Cc3cccs3)c2C)c2ccccc2c1=O,-14,42*,-25,26
Cc1cccc2sc(NC(=O)CN(C)S(=O)(=O)c3ccc(Br)s3)nc12,-10,70*,4,92*
CCCCCCCC(=O)NNC(=O)Cc1ccccc1,-8,-4,-2,x
O=C(Cc1cccs1)Nc1nc2c(s1)CCCC2,16,-3,35*,49
CCSc1nnc(NC(=O)c2cc(C)nc3ccccc23)s1,-3,39*,-7,x
O=C1CN(c2ccccc2F)C(=O)CN1c1ccccc1F,6,37*,13,8
Cc1cccc(-n2ncc3c(N(C)Cc4ccccc4)ncnc32)c1,x,x,x,93*
O=C(CCn1c(=O)oc2ccccc21)N1CCN(c2ccccc2Cl)CC1,-12,16,-4,12
O=C(Nc1ncc2c(n1)-c1ccccc1CC2)c1ccc(Cl)cc1,-4,13,-4,x
Clc1ccc(/C=C/c2nc3ccccc3[nH]2)c(Cl)c1,6,75*,24,x
COc1ccc(OCc2nnc(SC(C)C(=O)Nc3nccs3)n2-c2ccccc2)cc1 (stereo unspecified),-1,4,2,20
CCCCN(CC)CCCNC(=O)c1cc2c(=O)n(C)c3ccccc3c2n1C,-6,4,5,8
O=C(NC(NNc1ccc([N+](=O)[O-])cc1)(C(F)(F)F)C(F)(F)F)c1ccc(Cl)cc1,-8,58*,21,x
Cc1cc(C)c2cc(CN(CCO)C(c3nnnn3Cc3ccc(F)cc3)C(C)C)c(=O)[nH]c2c1 (stereo unspecified),-6,11,-5,70*
CCc1cc2cc(C(=O)N3CCN(c4ccccc4)CC3)sc2s1,-13,4,-2,x
CCCCNc1cc(C)nc(NCc2ccccc2)n1,59*,9,-2,77*
COc1ccc(OCC(=O)N2CCN(C(=O)COc3ccc(Br)cc3)CC2)cc1,7,41*,-10,-2
CCOC(=O)c1cc(CC)sc1NC(=O)Cc1ccsc1,5,10,7,73*
CC(C)Cc1cc(C(=O)Nc2sc3c(c2C#N)CCC3)no1,-4,1,-10,x
Cc1ccc(-c2nc3c(=O)n(C)c4ccccc4c3o2)cc1,-4,77*,11,13
COc1ccc(NC(=O)N(CCO)Cc2cc3c(C)cc(C)cc3[nH]c2=O)cc1,-2,0,-8,0
COc1ccc2c(c1)CCc1c(C(=O)N3CCCc4ccccc43)noc1-2,-13,14,-4,71*
N#CC(C#N)=C/C(C#N)=C(/N)N1CCN(c2ccc(Cl)cc2)CC1,-6,31*,47*,x
O=C(NNc1ccccn1)C(=O)NNS(=O)(=O)c1ccc(Cl)cc1,23,31*,3,x
COc1ccc(N2CCN(C(c3cccs3)c3nnnn3C3CCCC3)CC2)cc1 (stereo unspecified),-7,78*,13,25
SMILES,Ecoli WT expand,PostGolgi ctrl,PostGolgi yeast,Ecoli tolC
CC(C(=O)NC(=O)NC1CCCCC1)N1CCN(C(c2ccccc2)c2ccccc2)CC1 (stereo unspecified),-1,28,2,x
Cc1nc(-c2ccccc2)sc1C(=O)CSc1ccccc1,-6,30*,-9,x
CCOc1ccccc1OC(=O)c1ccco1,9,36*,-2,-8
O=C1OCC(CO)(CO)N=C1NNc1ccccc1Cl,8,8,2,x
COc1ccccc1-c1nc(C#N)c(N2CCCCCC2)o1,3,42*,-10,x
CCCNS(=O)(=O)c1ccc(CCC(=O)N2CCN(c3ccc(OC)cc3)CC2)cc1,4,53*,1,x
COc1cccc(-c2nc(CS(=O)(=O)c3ccccc3)no2)c1,22,-3,-6,x
N/C(COc1ccccc1)=N\NC(=O)c1cccnc1Oc1ccccc1,8,16,-2,x
CC(C)CNc1nc(Oc2ccc(=O)n(C)n2)nc(N2CCOCC2)n1,-1,3,32*,-1
Cc1nc(SCC(=O)c2c[nH]c3ccccc23)n[nH]1,10,32*,-4,-5
COCCNc1c2c(nc3c(-c4ccccc4)c(C)nn13)CCCC2,3,18,0,x
COc1ccc(-c2nnc3n2N=C(C)CS3)cc1,-2,29,3,x
COc1ccc(CNC(=O)C2CCN(S(=O)(=O)c3cccc4cccnc34)CC2)cc1,x,x,x,-3
CCc1ccc(N=c2c([N+](=O)[O-])nn(-c3ccccc3)n2O)cc1,15,34*,7,x
Cc1ccc(-n2c(SCC(N)=O)nnc2-c2ccc(S(=O)(=O)N3CCCCC3)cc2)c(C)c1,-1,10,4,x
CCCCOC(=O)Cn1c(=N)n(CCN2CCOCC2)c2ccccc21,x,x,x,-2
CCc1nn2c(N3CCOCC3)cc(C)nc2c1-c1ccc(F)cc1,0,45*,-4,12
CCC(=O)Nc1nc2ccc(NC(C)=O)cc2s1,7,-8,-1,2
COc1cc(Nc2nnc(C)s2)c(Cl)cc1Cl,4,9,-3,x
Fc1cccc(-c2cc3nc4c(c(NCc5ccco5)n3n2)CCCC4)c1,-6,49*,3,x
COc1ccc(NC(=O)c2cccc(Cn3cc(Br)cn3)c2)cn1,10,2,-4,28
O=C(c1cc(-c2cccs2)on1)N1CCN(c2ccc(F)cc2)CC1,-2,11,4,-20
COCCCNC(=O)c1ccc2c(=O)n(CC3CCCO3)c(=S)[nH]c2c1 (stereo unspecified),-4,16,9,x
CCOc1ccc(-c2nnc(-c3snc(-c4ccc(F)cc4)c3N=CN(C)C)o2)cc1,-10,10,-6,-3
Cc1ccccc1OCC(=O)NNC(=S)NC(=O)c1ccco1,23,53*,38*,x
SMILES,Ecoli WT expand,PostGolgi ctrl,PostGolgi yeast,Ecoli tolC
Cc1nc2cc(NC(=O)COc3ccc(C#N)cc3)ccc2n1-c1ccccc1,-7,6,8,7
CCOc1ccc(C2/C(=C(/O)c3ccc(Cl)cc3)C(=O)C(=O)N2CCCN(C)C)cc1OC (stereo unspecified),x,x,x,-27
O=C(Cn1nnc(-c2ccc(Cl)cc2)n1)NC1CC2CCC1C2 (stereo unspecified),-8,15,37*,12
CN(C)S(=O)(=O)Oc1ccsc1C(=O)Nc1ccc(Cl)c(Cl)c1,-11,45*,-3,x
CCC(C)c1ccccc1NC(=O)c1cccnc1 (stereo unspecified),0,52*,-7,1
Cn1c(Cc2ccccc2)nnc1SCC(=O)NC1CCCCC1,5,-3,-2,0
Cc1cc(C)nc(NC(=O)CSc2nc3cc(Cl)ccc3s2)n1,-2,36*,-2,x
Cc1cc(/C=C2\SC(=S)NC2=O)c(C)n1C1CC1,-11,56*,0,x
CC(=O)Nc1ccc(S(=O)(=O)NCCSCc2ccc(Cl)cc2Cl)cc1,-4,15,6,x
CC1(C)CC(=O)C2=C(C1)Oc1ncn(CCCO)c(=N)c1C2c1ccccc1 (stereo unspecified),5,-1,4,-2
O=C1c2ccccc2C(=O)N1CCc1nc(-c2ccncc2)no1,-4,-5,-2,x
O=C(COc1cccc(Oc2ccccc2)c1)Nc1ccc(SC(F)F)cc1,-6,10,13,x
CCOc1ccccc1-c1nc(-c2cc3ccc(C)cc3[nH]c2=O)no1,-14,31*,-8,-1
